From ChEMBL document CHEMBL2406989, “Design, synthesis and preliminary evaluation of a series of histone deacetylase inhibitors carrying a benzodiazepine ring” (Eur J Med Chem, 2013)
Activity calls are given as the source filed them. The calls are words filed in the database; no cut-off is given here.

Legend:
HCT-116 = experiment: Antiproliferative activity against human HCT116 cells after 72 hrs by CellTiter-Glo assay; format: functional, cell-based; details: HCT-116, 72 h
Histone deacetylase = experiment: Inhibition of HDAC in human HeLa cell extract using fluor de Lys as substrate after 15 mins by fluorometric analysis; format: protein assay
K562 = experiment: Antiproliferative activity against human K562 cells after 72 hrs by CellTiter-Glo assay; format: functional, cell-based; details: K562, 72 h
NB-4 [1] = experiment: Induction of apoptosis in human NB4 cells after 48 hrs by Annexin V test; format: functional, cell-based; details: NB-4, 48 h
[2] = target: T1, Histone deacetylase (Homo sapiens) (UniProt Q13547+O15379+Q9UBN7+Q92769+Q9UQL6+Q8WUI4+Q9BY41+Q96DB2+P56524+Q9UKV0+Q969S8); details: HeLa, at 1 µM
A549 = experiment: Antiproliferative activity against human A549 cells after 72 hrs by CellTiter-Glo assay; format: functional, cell-based; details: A549, 72 h
[3] = target: T2, Protein deacetylase HDAC6 (Homo sapiens, UniProt Q9UBN7); experiment: Inhibition of full length His-tagged human recombinant HDAC6 expressed in baculovirus system using fluor de Lys as substrate by fluorometric analysis
T2 sequence (Q9UBN7 whole entry): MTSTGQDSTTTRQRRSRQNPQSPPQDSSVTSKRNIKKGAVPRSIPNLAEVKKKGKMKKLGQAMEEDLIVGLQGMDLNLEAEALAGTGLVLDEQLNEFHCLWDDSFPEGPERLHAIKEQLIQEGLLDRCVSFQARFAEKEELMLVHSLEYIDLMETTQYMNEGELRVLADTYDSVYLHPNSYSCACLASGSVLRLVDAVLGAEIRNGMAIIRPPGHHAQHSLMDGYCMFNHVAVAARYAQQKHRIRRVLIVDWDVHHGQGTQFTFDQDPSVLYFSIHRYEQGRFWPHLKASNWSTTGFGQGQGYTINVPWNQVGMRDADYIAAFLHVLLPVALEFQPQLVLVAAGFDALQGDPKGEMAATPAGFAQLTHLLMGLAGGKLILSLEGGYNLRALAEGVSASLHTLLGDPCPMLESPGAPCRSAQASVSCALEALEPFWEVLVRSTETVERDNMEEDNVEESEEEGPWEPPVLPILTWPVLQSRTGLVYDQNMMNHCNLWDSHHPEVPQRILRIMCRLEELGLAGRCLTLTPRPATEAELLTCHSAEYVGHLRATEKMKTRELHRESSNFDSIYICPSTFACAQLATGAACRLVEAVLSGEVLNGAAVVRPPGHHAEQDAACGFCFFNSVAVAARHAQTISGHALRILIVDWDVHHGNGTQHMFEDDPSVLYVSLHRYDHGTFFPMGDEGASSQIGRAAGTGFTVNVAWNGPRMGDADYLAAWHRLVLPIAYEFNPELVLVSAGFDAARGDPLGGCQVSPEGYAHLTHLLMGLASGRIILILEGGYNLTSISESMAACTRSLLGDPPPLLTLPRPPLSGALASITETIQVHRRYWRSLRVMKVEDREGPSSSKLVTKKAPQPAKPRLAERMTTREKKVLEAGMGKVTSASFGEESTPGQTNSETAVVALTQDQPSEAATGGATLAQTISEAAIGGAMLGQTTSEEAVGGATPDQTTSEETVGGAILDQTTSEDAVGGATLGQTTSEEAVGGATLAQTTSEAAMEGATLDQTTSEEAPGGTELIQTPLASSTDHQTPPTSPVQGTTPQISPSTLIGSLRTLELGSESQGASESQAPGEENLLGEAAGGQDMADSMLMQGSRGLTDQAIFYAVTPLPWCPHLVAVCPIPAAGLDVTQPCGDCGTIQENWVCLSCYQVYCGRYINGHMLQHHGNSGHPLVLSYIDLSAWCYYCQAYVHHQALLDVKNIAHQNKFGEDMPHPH

Histone deacetylase 1 = Histone deacetylase 1 (Homo sapiens, UniProt Q13547); experiment: Inhibition of full length His-tagged human recombinant HDAC1 expressed in baculovirus system using fluor de Lys as substrate by fluorometric analysis
Chain of Histone deacetylase 1 (Q13547 whole entry, the tested form may be a part): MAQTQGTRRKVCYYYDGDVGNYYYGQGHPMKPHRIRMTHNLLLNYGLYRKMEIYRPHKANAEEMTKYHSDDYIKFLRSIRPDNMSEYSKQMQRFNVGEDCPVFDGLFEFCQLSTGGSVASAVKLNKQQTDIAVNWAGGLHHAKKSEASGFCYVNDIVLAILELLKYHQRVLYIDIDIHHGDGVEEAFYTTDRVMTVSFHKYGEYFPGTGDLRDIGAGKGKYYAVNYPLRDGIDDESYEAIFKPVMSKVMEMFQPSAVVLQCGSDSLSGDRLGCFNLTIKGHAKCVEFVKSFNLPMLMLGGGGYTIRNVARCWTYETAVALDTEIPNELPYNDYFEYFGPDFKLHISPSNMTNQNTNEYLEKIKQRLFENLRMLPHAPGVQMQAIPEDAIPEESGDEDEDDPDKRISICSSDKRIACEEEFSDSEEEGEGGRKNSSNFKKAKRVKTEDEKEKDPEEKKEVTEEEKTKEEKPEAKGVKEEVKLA

NB-4 [4] = experiment: Induction of apoptosis in human NB4 cells assessed fragmentation using Giemsa staining by microscopic analysis; format: functional, cell-based
NB-4 [5] = experiment: Induction of apoptosis in human NB4 cells assessed apoptotic cells at 1 uM using Annexin-V-Fluos and propidium iodide staining by cytofluorimetric analysis (reference value: 7.2 %); format: functional
NB-4 [6] = experiment: Induction of apoptosis in human NB4 cells assessed apoptotic cells at 0.5 uM using Annexin-V-Fluos and propidium iodide staining by cytofluorimetric analysis (reference value: 7.2 %); format: functional
NB-4 [7] = experiment: Cytotoxicity against human NB4 cells assessed as cell viability after 48 hrs by trypan blue exclusion test; format: functional, cell-based; details: NB-4, 48 h
[8] = target: T1, Histone deacetylase (Homo sapiens); experiment: Inhibition of HDAC in human NB4 cells assessed as histone H3 acetylation at 0.5 uM by densitometric analysis; format: cell-based; details: NB-4
Method in brief: (§1)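 NB4 cells (1×10^5/ml) exposed 6 h to 0, 0.5, 1 or 2 μM drug (DMSO vehicle ≤0.3%). Lysed in 1% Triton X-100/1 mM PMSF/40 mM Tris-HCl pH 8.0/150 mM NaCl and sonicated. Run on 12.5% SDS-PAGE, blotted, probed with rabbit anti-acetyl-H3 or -H4 plus peroxidase secondary, ECL. Densitometry against α-tubulin, treated vs untreated, from one typical experiment.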

NB-4 [9] = experiment: Induction of apoptosis in human NB4 cells assessed increase in cell shrinking using Giemsa staining by microscopic analysis; format: functional, cell-based
NB-4 [10] = experiment: Induction of apoptosis in human NB4 cells assessed apoptotic cells at 2 uM using Annexin-V-Fluos and propidium iodide staining by cytofluorimetric analysis (reference value: 7.2 %); format: functional
NB-4 [11] = experiment: Induction of apoptosis in human NB4 cells assessed increase in apoptotic bodies at 1 to 2 uM using Giemsa staining by microscopic analysis; format: functional, cell-based
[12] = target: T1, Histone deacetylase (Homo sapiens); experiment: Inhibition of HDAC in human NB4 cells assessed as histone H4 acetylation after 6 hrs by Western blot/immunostaining analysis; format: cell-based; details: NB-4; method in brief: as §1
[13] = target: T1, Histone deacetylase (Homo sapiens); experiment: Inhibition of HDAC in human NB4 cells assessed as histone H4 acetylation at 0.5 uM by densitometric analysis; format: cell-based; details: NB-4; method in brief: as §1
[14] = target: T1, Histone deacetylase (Homo sapiens); experiment: Inhibition of HDAC in human NB4 cells assessed as histone H3 acetylation after 6 hrs by Western blot/immunostaining analysis; format: cell-based; details: NB-4; method in brief: as §1
[15] = target: T1, Histone deacetylase (Homo sapiens); experiment: Inhibition of HDAC in human NB4 cells assessed as histone H3 acetylation at 1 uM by densitometric analysis; format: cell-based; details: NB-4; method in brief: as §1
[16] = target: T1, Histone deacetylase (Homo sapiens); experiment: Inhibition of HDAC in human NB4 cells assessed as histone H4 acetylation at 1 uM by densitometric analysis; format: cell-based; details: NB-4; method in brief: as §1

SMILES	IC50 (HCT-116)	IC50 (Histone deacetylase)	IC50 (K562)	IC50 (NB-4 [1])	inhibition [2]	IC50 (A549)	IC50 [3]	IC50 (Histone deacetylase 1)	also measured
O=C(CCCCCCC(=O)N1CCN=C(c2ccccc2)c2ccccc21)NO	1440 nM	180 nM	1670 nM	3990 nM	82%	2540 nM	1120 nM	250 nM	–
CN1C(=O)CN=C(c2ccccc2)c2cc(C#C/C=C/C(=O)NO)ccc21	460 nM	160 nM	780 nM	2600 nM	82%	1300 nM	7720 nM	440 nM	–
CN1C(=O)CN=C(c2ccccc2)c2cc(C#CCCCC(=O)NO)ccc21	2620 nM	–	4970 nM	1950 nM	39%	5950 nM	–	–	–
CN1C(=O)[C@@H](NC(=O)CCCCCCC(=O)NO)N=C(c2ccccc2)c2ccccc21	470 nM	120 nM	720 nM	860 nM	88%	1440 nM	400 nM	550 nM	Activity (NB-4 [4]): Dose-dependent effect; Activity (NB-4 [5]): 66.2%; Activity (NB-4 [6]): 8.6%; IC50 (NB-4 [7]): 460 nM; inhibition [8]: 50%; Activity (NB-4 [9]): Dose-dependent effect; Activity (NB-4 [10]): 83.4%; Activity (NB-4 [11]): Active; inhibition [12]: Dose-dependent effect; inhibition [13]: 8%; inhibition [14]: Dose-dependent effect; inhibition [15]: 84%; inhibition [16]: 51%
C[C@@H]1N=C(c2ccccc2)c2cc(C#CCCCC(=O)NO)ccc2NC1=O	970 nM	340 nM	1400 nM	3040 nM	65%	2820 nM	460 nM	490 nM	–
CN1C(=O)C(NC(=O)CCCCCC(=O)NO)N=C(c2ccccc2)c2ccccc21 (racemic)	1440 nM	320 nM	1840 nM	2560 nM	73%	4420 nM	180 nM	270 nM	–
CN1C(=O)C(NC(=O)CCCCCCC(=O)NO)N=C(c2ccccc2)c2ccccc21 (racemic)	–	–	–	1200 nM	–	–	–	–	–
CN1C(=O)[C@H](NC(=O)CCCCCCC(=O)NO)N=C(c2ccccc2)c2ccccc21	1070 nM	310 nM	1720 nM	> 5000 nM	73%	2690 nM	6500 nM	700 nM	–
CN1C(=O)C(NC(=O)CCCCCCCC(=O)NO)N=C(c2ccccc2)c2ccccc21 (racemic)	3930 nM	600 nM	4590 nM	4000 nM	57%	7950 nM	9080 nM	480 nM	–
CN1C(=O)CN=C(c2ccccc2)c2cc(C#CCCCCC(=O)NO)ccc21	1860 nM	–	2670 nM	4090 nM	36%	2690 nM	5900 nM	1900 nM	–
CN1C(=O)C(N)N=C(c2ccccc2)c2cc(C#CCCCC(=O)NO)ccc21 (racemic)	–	–	–	–	–	–	> 100000 nM	1090 nM	–
CN1C(=O)C(NC(=O)CCCCC(=O)NO)N=C(c2ccccc2)c2ccccc21 (racemic)	2010 nM	380 nM	3280 nM	1910 nM	70%	5440 nM	> 100000 nM	420 nM	–
CN1C(=O)CN=C(c2ccccc2)c2cc(C#CCCC(=O)NO)ccc21	6540 nM	–	8220 nM	> 5000 nM	22%	10300 nM	> 100000 nM	2750 nM	–
